In brackets after ≈: the same amount, converted by molar mass. Square brackets hold non-standard residues; d marks the D form. Peptide text beside a SMILES is read from it. Nphe = O=C(O)CNCc1ccccc1; Nlys = NCCCCNCC(=O)O

Data on 10 compounds can be found in ChEMBL document CHEMBL2169776, “Antimicrobial activity of peptidomimetics against multidrug-resistant Escherichia coli: a comparative study of different backbones” (J Med Chem, 2012).

Data set [1] deals with Staphylococcus aureus. The experiment in a line: Antibacterial activity against methicillin-resistant Staphylococcus aureus isolate after 16 to 20 hrs by broth microdilution assay. The format is functional. For orientation: In broth dilution the organism is exposed to a series of concentrations in liquid medium.
Data set [2] relates to Klebsiella pneumoniae. The data set can be described thus: Antibacterial activity against multidrug resistant KPC producing Klebsiella pneumoniae isolate after 16 to 20 hrs by broth microdilution assay. Format: functional.
Data set [3] deals with Escherichia coli. The data set can be described thus: Antibacterial activity against multidrug resistant NDM-1 producing Escherichia coli isolate after 16 to 20 hrs by broth microdilution assay. The format is functional.
Data set [4] deals with Klebsiella pneumoniae. The data set can be described thus: Antibacterial activity against multidrug resistant NDM-1 producing Klebsiella pneumoniae isolate after 16 to 20 hrs by broth microdilution assay. The format is functional.
Data set [5] has as its system Escherichia coli. The data set can be described thus: Antibacterial activity against multidrug resistant Amp-C producing Escherichia coli isolate after 16 to 20 hrs by broth microdilution assay. Format: functional.
In data set [6] the test system is Escherichia coli. The data set can be described thus: Antibacterial activity against multidrug resistant ESBL producing Escherichia coli isolate after 16 to 20 hrs by broth microdilution assay. The format is functional.
Data set [7] has as its system Escherichia coli. The experiment in a line: Antibacterial activity against Escherichia coli ATCC 25922 after 16 to 20 hrs by broth microdilution assay. The format is functional.
Data set [8] can be described thus: Hemolytic activity against human RBCs after 1 hr by spectrophotometry. The format is ADME, cell-based. As to conditions: erythrocyte. In outline: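 Freshly drawn human erythrocytes washed in TBS (pH 7.2, 10 mM Tris, 150 mM NaCl), 1% v/v suspension mixed with 2-fold serial dilutions (1−128 μM) in water; 1 h at 37 °C. After pelleting, supernatant diluted 1:1 with water and hemoglobin read at OD 405 nm. Melittin (400 μg/mL) = 100%, TBS = 0%. Value is the lowest concentration giving ≥10% lysis.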

The nature of data set [9]: Therapeutic index, ratio of HC10 for human erythrocyte cells to MIC for multidrug resistant bacterial strains. The following applies: read-out: TI. The essentials: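 TI = hemolytic activity divided by median of MIC values. Hemolysis: washed fresh human RBCs (1% v/v in TBS, pH 7.2) with 2-fold oligomer dilutions (1–128 μM), 37 °C, 1 h; supernatant OD 405 nm; melittin 400 μg/mL = 100%, TBS = 0%. HA = concentration giving ≥10% lysis. MICs by broth microdilution, 35 °C, 16–20 h.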

Data set [10] can be described thus: Proteolytic stability of compound in presence of Pronase by reverse phase HPLC analysis. The format is ADME. In outline: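 Oligomer (2 mg/mL solution, 250 μL) incubated with Pronase (1.0 mg/mL solution, 50 μL) in 10 mM Tris pH 7.5 (1.2 mL); enzyme activity first confirmed on Nα-benzoyl arginine. Degradation followed by analytical reverse-phase HPLC (10−60% B) at 6, 12, 18 and 50 h; degradation product identified by HRMS.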

Data set [11] has as its system HeLa. The experiment in a line: Cytotoxicity against human HeLa cells assessed as growth inhibition after 1 hr. The format is cell-based. The essentials:
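HeLa cells seeded at 9000 per well, cultured 24 h; at 80−100% confluency washed with HBSS and exposed 1 h (37 °C, 50 rpm) to 2-fold serial dilutions in EMEM. After washing, MTS/PMS (240/2.4 μg/mL) in HBSS added for 1.5 h; formazan read at 492 nm. 0.2% SDS = 0%, EMEM alone = 100%. Test range 1−128 or 8−1024 μM; IC50 reported.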

What is called MIC is the least concentration at which growth counts as inhibited. Read a high MIC as a need for much substance. In the case of GENTAMICIN, the MIC was 56 µM in data set [1]; greater than 111 µM in data set [2]; greater than 111 µM in [3]; 111 µM in data set [4]; 6.9 µM in [5]; greater than 111 µM in data set [6]. Further, inhibition of growth in data set [7] (MIC) required 1.7 µM.

As a reminder, the IC50 is the concentration that inhibits the measured activity by half. With `CC(=O)N[C@@H](CCCCN)C(=O)N[C@@H](Cc1ccccc1)C(=O)N[C@@H](CCCCN)C(=O)N[C@@H](Cc1ccccc1)C(=O)N[C@@H](CCCCN)C(=O)N[C@@H](Cc1ccccc1)C(=O)N[C@@H](CCCCN)C(=O)N[C@@H](Cc1ccccc1)C(=O)N[C@@H](CCCCN)C(=O)N[C@@H](Cc1ccccc1)C(=O)N[C@@H](CCCCN)C(=O)N[C@@H](Cc1ccccc1)C(=O)N[C@@H](CCCCN)C(=O)N[C@@H](Cc1ccccc1)C(=O)N[C@@H](CCCCN)C(=O)N[C@@H](Cc1ccccc1)C(N)=O`, the HC10 in data set [8] was less than 1 µM. Besides, the MIC in [1] was 16 µM (≈ 36.2 µg/mL); in data set [2], greater than 256 µM; in data set [3] it was 128 µM (≈ 290 µg/mL); in [4] it was greater than 256 µM; in [5], greater than 256 µM; in data set [6], greater than 256 µM. Besides, the MIC in data set [7] is greater than 256 µM. For the same compound, the selectivity ratio in data set [9] is less than 0.004. Further, in data set [10], the Stability result is given as “Unstable”. Besides, the 50% inhibitory concentration (IC50) in data set [11] came out at 19.6 µM.

For `CO/N=C(\C(=O)N[C@@H]1C(=O)N2C(C(=O)O)=C(COC(C)=O)CS[C@H]12)c1csc(N)n1` [CEFOTAXIME], the MIC in data set [1] is 34 µM (≈ 15.5 µg/mL); in [2], greater than 134 µM; in data set [3] it was greater than 134 µM; in [4], greater than 134 µM; in [5] it was 2.1 µM (≈ 0.956 µg/mL); in data set [6], greater than 134 µM. In data set [7], this compound returned an MIC of less than 0.1 µM.

Consider `CC(=O)N[C@@H](CCCCN)C(=O)N(CC(=O)N[C@@H](CCCCN)C(=O)N(CC(=O)N[C@@H](CCCCN)C(=O)N(CC(=O)N[C@@H](CCCCN)C(=O)N(CC(=O)N[C@@H](CCCCN)C(=O)N(CC(=O)N[C@@H](CCCCN)C(=O)N(CC(=O)N[C@@H](CCCCN)C(=O)N(CC(=O)N[C@@H](CCCCN)C(=O)N(CC(N)=O)Cc1ccccc1)Cc1ccccc1)Cc1ccccc1)Cc1ccccc1)Cc1ccccc1)Cc1ccccc1)Cc1ccccc1)Cc1ccccc1` (Ac-K[Nphe]K[Nphe]K[Nphe]K[Nphe]K[Nphe]K[Nphe]K[Nphe]K[Nphe]-NH2), for which, in data set [8], the HC10 was greater than 128 µM. The MIC in [1] was 256 µM (≈ 579 µg/mL); in data set [2], 128 µM (≈ 290 µg/mL); in [3], 2 µM (≈ 4.52 µg/mL); in [4], 128 µM (≈ 290 µg/mL); in [5] it was 8 µM (≈ 18.1 µg/mL); in data set [6] it was 8 µM (≈ 18.1 µg/mL). This compound also came in with an MIC in [7] of 4 µM (≈ 9.05 µg/mL). The selectivity ratio in data set [9] was greater than 21. In [10], the Stability entry is given as “Stable”. In data set [11], the IC50 amounted to 101 µM.

For `CC(=O)N(CCCCN)CCC(=O)N[C@@H](Cc1ccccc1)C(=O)N(CCCCN)CCC(=O)N[C@@H](Cc1ccccc1)C(=O)N(CCCCN)CCC(=O)N[C@@H](Cc1ccccc1)C(=O)N(CCCCN)CCC(=O)N[C@@H](Cc1ccccc1)C(=O)N(CCCCN)CCC(=O)N[C@@H](Cc1ccccc1)C(=O)N(CCCCN)CCC(=O)N[C@@H](Cc1ccccc1)C(=O)N(CCCCN)CCC(=O)N[C@@H](Cc1ccccc1)C(=O)N(CCCCN)CCC(=O)N[C@@H](Cc1ccccc1)C(N)=O`, in data set [8], the HC10 was greater than 128 µM. The MIC came to 256 µM (≈ 608 µg/mL) in data set [1]; 64 µM (≈ 152 µg/mL) in data set [2]; 2 µM (≈ 4.75 µg/mL) in data set [3]; 256 µM (≈ 608 µg/mL) in data set [4]; 16 µM (≈ 38 µg/mL) in data set [5]; 16 µM (≈ 38 µg/mL) in [6]. This compound also came in with an MIC in data set [7] of 8 µM (≈ 19 µg/mL). Besides, the selectivity ratio in [9] was greater than 11. Also, the Stability entry in data set [10] was “Stable”. The IC50 in data set [11] is 62.6 µM.

Turning to `CC(=O)N[C@@H](CCCCN)C(=O)N[C@H](CC(=O)N[C@@H](CCCCN)C(=O)N[C@H](CC(=O)N[C@@H](CCCCN)C(=O)N[C@H](CC(=O)N[C@@H](CCCCN)C(=O)N[C@H](CC(=O)N[C@@H](CCCCN)C(=O)N[C@H](CC(=O)N[C@@H](CCCCN)C(=O)N[C@H](CC(=O)N[C@@H](CCCCN)C(=O)N[C@H](CC(=O)N[C@@H](CCCCN)C(=O)N[C@H](CC(N)=O)Cc1ccccc1)Cc1ccccc1)Cc1ccccc1)Cc1ccccc1)Cc1ccccc1)Cc1ccccc1)Cc1ccccc1)Cc1ccccc1`, in data set [8], the HC10 came to 64 µM. In addition, the MIC came out at 32 µM (≈ 76 µg/mL) in data set [1]; 128 µM (≈ 304 µg/mL) in data set [2]; 64 µM (≈ 152 µg/mL) in data set [3]; 128 µM (≈ 304 µg/mL) in [4]; 32 µM (≈ 76 µg/mL) in data set [5]; 32 µM (≈ 76 µg/mL) in data set [6]. In addition, the lowest concentration to inhibit growth in data set [7] (MIC) was 64 µM (≈ 152 µg/mL). The selectivity ratio in data set [9] is 1. In addition, the Stability result in [10] was “Stable”. For the same compound, in [11], the IC50 turned out to be 31.1 µM.

Turning to `CC(=O)N(CCCCN)CCC(=O)N(CCC(=O)N(CCCCN)CCC(=O)N(CCC(=O)N(CCCCN)CCC(=O)N(CCC(=O)N(CCCCN)CCC(=O)N(CCC(=O)N(CCCCN)CCC(=O)N(CCC(=O)N(CCCCN)CCC(=O)N(CCC(=O)N(CCCCN)CCC(=O)N(CCC(=O)N(CCCCN)CCC(=O)N(CCC(N)=O)Cc1ccccc1)Cc1ccccc1)Cc1ccccc1)Cc1ccccc1)Cc1ccccc1)Cc1ccccc1)Cc1ccccc1)Cc1ccccc1`, in data set [8], the HC10 was greater than 128 µM. Also, the MIC worked out at 256 µM (≈ 636 µg/mL) in data set [1]; 256 µM (≈ 636 µg/mL) in data set [2]; 4 µM (≈ 9.95 µg/mL) in [3]; 256 µM (≈ 636 µg/mL) in data set [4]; 16 µM (≈ 39.8 µg/mL) in [5]; 8 µM (≈ 19.9 µg/mL) in [6]. Moreover, in data set [7], the MIC is 16 µM (≈ 39.8 µg/mL). For the same compound, the selectivity ratio in [9] was greater than 10. In addition, the Stability entry in data set [10] was “Stable”. In addition, the IC50 in data set [11] was determined as 169 µM.

With `CC(=O)N[C@@H](CCCCN)CC(=O)N[C@H](CC(=O)N[C@@H](CCCCN)CC(=O)N[C@H](CC(=O)N[C@@H](CCCCN)CC(=O)N[C@H](CC(=O)N[C@@H](CCCCN)CC(=O)N[C@H](CC(=O)N[C@@H](CCCCN)CC(=O)N[C@H](CC(=O)N[C@@H](CCCCN)CC(=O)N[C@H](CC(=O)N[C@@H](CCCCN)CC(=O)N[C@H](CC(=O)N[C@@H](CCCCN)CC(=O)N[C@H](CC(N)=O)Cc1ccccc1)Cc1ccccc1)Cc1ccccc1)Cc1ccccc1)Cc1ccccc1)Cc1ccccc1)Cc1ccccc1)Cc1ccccc1`, the HC10 in [8] amounted to 128 µM. Besides, the MIC in data set [1] was 16 µM (≈ 39.8 µg/mL); in data set [2], 32 µM (≈ 79.6 µg/mL); in data set [3] it was 32 µM (≈ 79.6 µg/mL); in data set [4] it was 32 µM (≈ 79.6 µg/mL); in [5], 32 µM (≈ 79.6 µg/mL); in data set [6], 32 µM (≈ 79.6 µg/mL). Inhibition of growth in data set [7] (MIC) required 16 µM (≈ 39.8 µg/mL). In data set [9], the selectivity ratio turned out to be 4. Moreover, the Stability result in data set [10] is “Stable”. Besides, in [11], the IC50 was 31 µM.

As for `O=C(O)c1cn(C2CC2)c2cc(N3CCNCC3)c(F)cc2c1=O` [CIPROFLOXACIN], the MIC was 19 µM (≈ 6.3 µg/mL) in [1] and less than 0.1 µM in data set [7].

In data set [8], `CC(=O)N(CCCCN)CC(=O)N[C@@H](Cc1ccccc1)C(=O)N(CCCCN)CC(=O)N[C@@H](Cc1ccccc1)C(=O)N(CCCCN)CC(=O)N[C@@H](Cc1ccccc1)C(=O)N(CCCCN)CC(=O)N[C@@H](Cc1ccccc1)C(=O)N(CCCCN)CC(=O)N[C@@H](Cc1ccccc1)C(=O)N(CCCCN)CC(=O)N[C@@H](Cc1ccccc1)C(=O)N(CCCCN)CC(=O)N[C@@H](Cc1ccccc1)C(=O)N(CCCCN)CC(=O)N[C@@H](Cc1ccccc1)C(N)=O` (Ac-[Nlys]F[Nlys]F[Nlys]F[Nlys]F[Nlys]F[Nlys]F[Nlys]F[Nlys]F-NH2) showed an HC10 greater than 128 µM. Further, the MIC was greater than 256 µM in [1]; 256 µM (≈ 579 µg/mL) in [2]; 32 µM (≈ 72.4 µg/mL) in data set [3]; 256 µM (≈ 579 µg/mL) in data set [4]; 32 µM (≈ 72.4 µg/mL) in [5]; 16 µM (≈ 36.2 µg/mL) in data set [6]. For the same compound, the MIC in data set [7] came out at 16 µM (≈ 36.2 µg/mL). For the same compound, the selectivity ratio in [9] is greater than 5. Also, the IC50 in data set [11] stood at 267 µM.
